Measured values taken from ChEMBL document CHEMBL3525963, “Tissue distribution and elimination of [14C]apixaban in rats” (Drug Metab Dispos, 2011).

Legend:
Conditions in all cases: in vivo
Rattus norvegicus [1] = assay: Biodistribution in male Sprague-Dawley rat brown fat at 5 mg/kg, po administered as single dose measured after 0.5 hrs; assay type: ADME, organism-based, Brown adipose tissue; set-up: dose 5 mg/kg, dosed compound name [14C]-apixaban, route oral
In short: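 Fasted male rats, 225-252 g, received [14C]apixaban by single oral gavage at 100 μCi/kg in 0.5% Tween 80/Labrafil. One rat was killed per time point and the carcass frozen. Tissue radioactivity was quantified by QWBA (40 µm sagittal sections, phosphor plate, [14C]glucose calibration) as µg eq apixaban/g, with LLOQ 0.037 μg eq/g.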

Thymus [2] = assay: Biodistribution in male Sprague-Dawley rat thymus at 5 mg/kg, po administered as single dose measured after 0.5 hrs; assay type: ADME, organism-based; set-up: dose 5 mg/kg, dosed compound name [14C]-apixaban, route oral
In short: (§1)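 [14C]apixaban (1.0 mg/mL, 20 μCi/mL) in 0.5% Tween 80 in Labrafil, given by oral gavage at 100 μCi/kg to male rats (225-252 g) fasted overnight through 4 h post-dose. One rat per time point. Carcasses frozen in hexane/dry ice and cut into 40 µm sagittal sections. QWBA read on phosphor plates against [14C]glucose standards, reported as µg eq/g. LLOQ 0.037 µg eq/g.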

Blood [3] = assay: Biodistribution in male Sprague-Dawley rat blood at 5 mg/kg, po administered as single dose measured after 1 hr; assay type: ADME, organism-based; set-up: dose 5 mg/kg, dosed compound name [14C]-apixaban, route oral
In short: (§2)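 [¹⁴C]Apixaban given by oral gavage at 5 mg/kg (100 μCi/kg) in 0.5% Tween 80 in Labrafil (1.0 mg/mL dosing solution) to rats fasted overnight through 4 h post-dose. One rat per time point; carcass frozen in hexane/dry ice. Quantitative whole-body autoradiography used 40 µm sagittal sections and a phosphor imaging plate calibrated with [¹⁴C]glucose standards (0.001–6.5 μCi/g). Read-out in µg eq apixaban/g; LLOQ 0.037 μg eq/g.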

Muscle tissue [4] = assay: Biodistribution in male Sprague-Dawley rat muscle at 5 mg/kg, po administered as single dose measured after 72 hrs; assay type: ADME, organism-based; set-up: dose 5 mg/kg, dosed compound name [14C]-apixaban, route oral
In short: (§3)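 Fasted male SD rats (225-252 g) each received one oral gavage dose of [14C]apixaban, 5 mg/kg (100 μCi/kg), in 0.5% Tween 80/Labrafil vehicle. One rat was killed per time point, from 0.5 to 168 h. Frozen carcasses were cut into 40 µm sagittal whole-body sections and read by QWBA phosphor imaging against [14C]glucose calibrants. Results are in µg apixaban eq/g; BLQ <0.037 µg eq/g.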

Spleen = assay: Biodistribution in male Sprague-Dawley rat spleen at 5 mg/kg, po administered as single dose measured after 72 hrs; assay type: ADME, organism-based; set-up: dose 5 mg/kg, dosed compound name [14C]-apixaban, route oral; in short: as §3
Rattus norvegicus [5] = assay: Biodistribution in male Sprague-Dawley rat salivary gland at 5 mg/kg, po administered as single dose measured after 8 hrs; assay type: ADME, organism-based; set-up: dose 5 mg/kg, dosed compound name [14C]-apixaban, route oral
Liver [6] = assay: Biodistribution in male Sprague-Dawley rat liver at 5 mg/kg, po administered as single dose measured after 24 hrs; assay type: ADME, organism-based; set-up: dose 5 mg/kg, dosed compound name [14C]-apixaban, route oral; in short: as §1
Thymus [7] = assay: Biodistribution in female Sprague-Dawley rat thymus at 5 mg/kg, po administered as single dose measured after 24 hrs; assay type: ADME, organism-based; set-up: dose 5 mg/kg, dosed compound name [14C]-apixaban, route oral
In short: (§4)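 Quantitative whole-body autoradiography was run after a single 5 mg/kg (100 μCi/kg) oral gavage to fasted female or pregnant SD rats, one rat per time point. Carcasses were frozen in hexane/dry ice, and 40 µm sagittal sections were dried at −20°C for at least 48 h. Sections were exposed to a phosphor plate alongside [14C]glucose standards (0.001–6.5 µCi/g). Results are µg eq/g, with LLOQ 0.037 µg eq/g.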

Adrenal gland = assay: Biodistribution in female Sprague-Dawley rat adrenal gland at 5 mg/kg, po administered as single dose measured after 8 hrs; assay type: ADME, organism-based; set-up: dose 5 mg/kg, dosed compound name [14C]-apixaban, route oral; in short: as §2
Blood [8] = assay: Biodistribution in female Sprague-Dawley rat blood at 5 mg/kg, po administered as single dose measured after 1 hr; assay type: ADME, organism-based; set-up: dose 5 mg/kg, dosed compound name [14C]-apixaban, route oral; in short: as §2
Harderian gland [9] = assay: Biodistribution in male Sprague-Dawley rat harderian gland at 5 mg/kg, po administered as single dose measured after 72 hrs; assay type: ADME, organism-based; set-up: dose 5 mg/kg, dosed compound name [14C]-apixaban, route oral; in short: as §3
Rattus norvegicus [10] = assay: Biodistribution in pregnant Sprague-Dawley rat kidney cortex at 5 mg/kg, po administered as single dose measured after 8 hrs; assay type: ADME, organism-based; set-up: dose 5 mg/kg, dosed compound name [14C]-apixaban, route oral
Rattus norvegicus [11] = assay: Biodistribution in pregnant Sprague-Dawley rat placenta at 5 mg/kg, po administered as single dose measured after 8 hrs; assay type: ADME, organism-based; set-up: dose 5 mg/kg, dosed compound name [14C]-apixaban, route oral
Thymus [12] = assay: Biodistribution in pregnant Sprague-Dawley rat thymus at 5 mg/kg, po administered as single dose measured after 24 hrs; assay type: ADME, organism-based; set-up: dose 5 mg/kg, dosed compound name [14C]-apixaban, route oral
In short: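 Pregnant SD rats (270-319 g) were fasted overnight and given one oral gavage of 5 mg/kg (100 μCi/kg) in 0.5% Tween 80 in Labrafil. One rat was euthanized per time point (0.5, 1, 4, 8, 24, 48 h) and the carcass frozen. 40 µm sagittal sections were phosphor-imaged against [14C]glucose standards and results reported as µg eq/g; LLOQ 0.037 µg eq/g.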

Blood [13] = assay: AUC (0 to infinity) in female Sprague-Dawley rat blood at 5 mg/kg, po administered as single dose; assay type: ADME, organism-based; set-up: time infinity, dose 5 mg/kg, dosed compound name [14C]-apixaban, route oral
Plasma = assay: AUC (0 to infinity) in lactating Sprague-Dawley rat plasma at 5 mg/kg, po administered as single dose; assay type: ADME, organism-based; set-up: time infinity, dose 5 mg/kg, dosed compound name [14C]-apixaban, route oral
In short: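 Fasted lactating SD rats received 5 mg/kg [14C]apixaban orally (formulation 5.0 mg/mL, 20 μCi/mL). Oxytocin was injected subcutaneously 15 min before collection, and 1 mL milk was taken under anesthesia by milking machine. Sampling was predose and at 0.5–24 h, 3 rats per time point. Plasma was obtained at 1300g for 10 min. Duplicate 50–100 µL aliquots were counted by LSC for 10 min. AUC was calculated in WinNonlin.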

[14] = Drug level in lactating Sprague-Dawley rat milk at 5 mg/kg, po administered as single dose after 1 hr; assay type: ADME, organism-based; set-up: dose 5 mg/kg, dosed compound name [14C]-apixaban, route oral
Heart [15] = assay: Biodistribution in female Sprague-Dawley rat heart at 5 mg/kg, po administered as single dose measured after 72 hrs; assay type: ADME, organism-based; set-up: dose 5 mg/kg, dosed compound name [14C]-apixaban, route oral; in short: as §4
Rattus norvegicus [16] = assay: Biodistribution in female Sprague-Dawley rat bone marrow at 5 mg/kg, po administered as single dose measured after 4 hrs; assay type: ADME, organism-based; set-up: dose 5 mg/kg, dosed compound name [14C]-apixaban, route oral
In short: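 [14C]apixaban (20 μCi/mL in dosing solution) in 0.5% Tween 80 in Labrafil given by oral gavage to fasted female rats, 206-213 g, at 100 μCi/kg. One rat per time point was euthanized and snap-frozen. Sagittal 40 µm whole-body sections were read by QWBA phosphor imaging against [14C]glucose standards. Results are in µg eq apixaban/g, with LLOQ 0.037 μg eq/g.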

Liver [17] = assay: Biodistribution in female Sprague-Dawley rat liver at 5 mg/kg, po administered as single dose measured after 1 hr; assay type: ADME, organism-based; set-up: dose 5 mg/kg, dosed compound name [14C]-apixaban, route oral; in short: as §4
Harderian gland [18] = assay: Biodistribution in pregnant Sprague-Dawley rat harderian gland at 5 mg/kg, po administered as single dose measured after 0.5 hrs; assay type: ADME, organism-based; set-up: dose 5 mg/kg, dosed compound name [14C]-apixaban, route oral
Rattus norvegicus [19] = assay: Biodistribution in pregnant Sprague-Dawley rat kidney cortex at 5 mg/kg, po administered as single dose measured after 0.5 hrs; assay type: ADME, organism-based; set-up: dose 5 mg/kg, dosed compound name [14C]-apixaban, route oral
Muscle tissue [20] = assay: Biodistribution in pregnant Sprague-Dawley rat muscle at 5 mg/kg, po administered as single dose measured after 0.5 hrs; assay type: ADME, organism-based; set-up: dose 5 mg/kg, dosed compound name [14C]-apixaban, route oral
Heart [21] = assay: Biodistribution in pregnant Sprague-Dawley rat heart at 5 mg/kg, po administered as single dose measured after 1 hr; assay type: ADME, organism-based; set-up: dose 5 mg/kg, dosed compound name [14C]-apixaban, route oral

**Q.** For `COc1ccc(-n2nc(C(N)=O)c3c2C(=O)N(c2ccc(N4CCCC[14C]4=O)cc2)CC3)cc1`, which Radiolabel recovery (Rattus norvegicus [1]) is on record?
**A.** Its Radiolabel recovery is 0.46 ugequiv/g.

**Q.** What about the Radiolabel recovery (Thymus [2]) of the same compound?
**A.** The Radiolabel recovery was 0.16 ugequiv/g.

**Q.** What about the Radiolabel recovery (Blood [3]) of the same compound?
**A.** The Radiolabel recovery was 1.18 ugequiv/g.

**Q.** What about the Radiolabel recovery (Muscle tissue [4]) of the same compound?
**A.** The Radiolabel recovery was “Not detected assumed BLQ”.

**Q.** And the Radiolabel recovery (Spleen)?
**A.** Its Radiolabel recovery is “Not detected assumed BLQ”.

**Q.** And the Radiolabel recovery (Rattus norvegicus [5])?
**A.** The Radiolabel recovery was 0.13 ugequiv/g.

**Q.** And the Radiolabel recovery (Liver [6])?
**A.** Its Radiolabel recovery is < 0.037 ugequiv/g.

**Q.** And the Radiolabel recovery (Thymus [7])?
**A.** Its Radiolabel recovery is “Not detected assumed BLQ”.

**Q.** And the Radiolabel recovery (Adrenal gland)?
**A.** Its Radiolabel recovery is 0.3 ugequiv/g.

**Q.** What about the Radiolabel recovery (Blood [8]) of the same compound?
**A.** Its Radiolabel recovery is 0.88 ugequiv/g.

**Q.** And the Radiolabel recovery (Harderian gland [9])?
**A.** The Radiolabel recovery was “Not detected assumed BLQ”.

**Q.** What about the Radiolabel recovery (Rattus norvegicus [10]) of the same compound?
**A.** The Radiolabel recovery was 0.21 ugequiv/g.

**Q.** And the Radiolabel recovery (Rattus norvegicus [11])?
**A.** Its Radiolabel recovery is 0.1 ugequiv/g.

**Q.** And the Radiolabel recovery (Thymus [12])?
**A.** The Radiolabel recovery was “Not detected assumed BLQ”.

**Q.** What about the AUC (Blood [13]) of the same compound?
**A.** The AUC was 3780 ngequiv.hr/g.

**Q.** And the AUC (Plasma)?
**A.** The AUC was 3470 ngequiv.hr/g.

**Q.** What about the Radiolabel recovery [14] of the same compound?
**A.** The Radiolabel recovery was 4.56 µg/mL.

**Q.** And the Radiolabel recovery (Heart [15])?
**A.** The Radiolabel recovery was “Not detected assumed BLQ”.

**Q.** And the Radiolabel recovery (Rattus norvegicus [16])?
**A.** Its Radiolabel recovery is 0.26 ugequiv/g.

**Q.** And the Radiolabel recovery (Liver [17])?
**A.** The Radiolabel recovery was 4.31 ugequiv/g.

**Q.** What about the Radiolabel recovery (Harderian gland [18]) of the same compound?
**A.** Its Radiolabel recovery is 1 ugequiv/g.

**Q.** And the Radiolabel recovery (Rattus norvegicus [19])?
**A.** The Radiolabel recovery was 2.11 ugequiv/g.

**Q.** And the Radiolabel recovery (Muscle tissue [20])?
**A.** Its Radiolabel recovery is 0.37 ugequiv/g.

**Q.** And the Radiolabel recovery (Heart [21])?
**A.** The Radiolabel recovery was 0.93 ugequiv/g.
